Paper PMC5615838 (Toxicology Reports, 2016)

Key:
[1] = tested on: GPCRs, ion channels, nuclear receptors, transporters; test: lead profiling receptor screen; assay type: binding; conditions: 10 μM
hERG = hERG (Homo sapiens, UniProt Q12809); test: hERG electrophysiology; assay type: cell-based
CYP1A2 = target: T1, CYP1A2 (Homo sapiens, UniProt P05177); test: CYP inhibition, LC–MS/MS assay in human liver microsomes; assay type: in vitro ADME; conditions: pooled human liver microsomes, probe ethoxyresorufin
T1 sequence (P05177 1-516): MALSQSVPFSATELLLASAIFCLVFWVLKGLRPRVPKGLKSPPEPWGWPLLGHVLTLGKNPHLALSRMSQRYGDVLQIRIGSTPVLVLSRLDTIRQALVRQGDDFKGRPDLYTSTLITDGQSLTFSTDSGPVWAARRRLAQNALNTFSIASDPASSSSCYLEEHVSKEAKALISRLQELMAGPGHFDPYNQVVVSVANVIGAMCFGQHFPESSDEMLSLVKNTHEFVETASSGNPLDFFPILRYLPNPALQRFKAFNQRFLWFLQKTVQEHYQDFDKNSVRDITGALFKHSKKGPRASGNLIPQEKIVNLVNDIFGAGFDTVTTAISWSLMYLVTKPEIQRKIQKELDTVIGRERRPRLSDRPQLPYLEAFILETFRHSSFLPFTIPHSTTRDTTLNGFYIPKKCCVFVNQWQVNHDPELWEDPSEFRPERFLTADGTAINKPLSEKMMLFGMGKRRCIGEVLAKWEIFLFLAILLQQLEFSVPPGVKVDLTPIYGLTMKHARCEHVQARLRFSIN
How it was run: (§1)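 Follow-up CYP panel in pooled human liver microsomes with CYP-specific probe substrates; CYP-specific metabolites quantified by LC-MS/MS. Test compound at 10 μM. Percent inhibition reported.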

CYP2C9 [2] = target: T2, CYP2C9 (Homo sapiens, UniProt P11712); test: as above; assay type: in vitro ADME; conditions: pooled human liver microsomes, probe tolbutamide
T2 sequence (P11712 whole entry): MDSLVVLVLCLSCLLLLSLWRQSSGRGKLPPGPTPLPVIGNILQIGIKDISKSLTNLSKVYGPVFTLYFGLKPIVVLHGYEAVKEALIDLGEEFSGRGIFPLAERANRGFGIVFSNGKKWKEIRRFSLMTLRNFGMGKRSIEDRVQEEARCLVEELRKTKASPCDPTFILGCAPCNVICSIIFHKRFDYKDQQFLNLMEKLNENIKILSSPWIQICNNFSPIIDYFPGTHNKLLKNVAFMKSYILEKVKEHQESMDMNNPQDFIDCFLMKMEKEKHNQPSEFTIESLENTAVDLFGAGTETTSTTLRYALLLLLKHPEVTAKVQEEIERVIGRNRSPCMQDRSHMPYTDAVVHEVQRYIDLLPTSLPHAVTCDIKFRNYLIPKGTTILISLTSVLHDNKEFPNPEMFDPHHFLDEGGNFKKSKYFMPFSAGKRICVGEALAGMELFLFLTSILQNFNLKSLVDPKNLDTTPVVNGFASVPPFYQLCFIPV
How it was run: as §1

CYP2C19 = CYP2C19 (Homo sapiens, UniProt P33261); test: as above; assay type: in vitro ADME; conditions: pooled human liver microsomes, probe S-mephenytoin
CYP2C19, sequence (P33261 whole entry): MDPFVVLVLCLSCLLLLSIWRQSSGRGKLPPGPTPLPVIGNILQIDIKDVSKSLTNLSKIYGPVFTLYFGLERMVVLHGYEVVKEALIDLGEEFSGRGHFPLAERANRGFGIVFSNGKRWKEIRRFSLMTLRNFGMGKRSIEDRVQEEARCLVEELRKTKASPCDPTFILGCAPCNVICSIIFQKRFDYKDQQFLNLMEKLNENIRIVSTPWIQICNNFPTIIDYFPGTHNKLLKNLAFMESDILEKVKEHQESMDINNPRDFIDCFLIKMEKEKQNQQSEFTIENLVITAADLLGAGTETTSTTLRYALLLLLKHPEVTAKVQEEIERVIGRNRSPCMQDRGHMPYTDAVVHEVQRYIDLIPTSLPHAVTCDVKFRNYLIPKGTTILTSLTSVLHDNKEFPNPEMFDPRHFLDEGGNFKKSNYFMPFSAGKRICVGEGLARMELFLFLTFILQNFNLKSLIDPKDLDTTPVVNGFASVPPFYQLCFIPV
How it was run: as §1

CYP2D6 = CYP2D6 (Homo sapiens, UniProt P10635); test: as above; assay type: in vitro ADME; conditions: pooled human liver microsomes, probe bufuralol
CYP2D6, sequence (P10635 whole entry): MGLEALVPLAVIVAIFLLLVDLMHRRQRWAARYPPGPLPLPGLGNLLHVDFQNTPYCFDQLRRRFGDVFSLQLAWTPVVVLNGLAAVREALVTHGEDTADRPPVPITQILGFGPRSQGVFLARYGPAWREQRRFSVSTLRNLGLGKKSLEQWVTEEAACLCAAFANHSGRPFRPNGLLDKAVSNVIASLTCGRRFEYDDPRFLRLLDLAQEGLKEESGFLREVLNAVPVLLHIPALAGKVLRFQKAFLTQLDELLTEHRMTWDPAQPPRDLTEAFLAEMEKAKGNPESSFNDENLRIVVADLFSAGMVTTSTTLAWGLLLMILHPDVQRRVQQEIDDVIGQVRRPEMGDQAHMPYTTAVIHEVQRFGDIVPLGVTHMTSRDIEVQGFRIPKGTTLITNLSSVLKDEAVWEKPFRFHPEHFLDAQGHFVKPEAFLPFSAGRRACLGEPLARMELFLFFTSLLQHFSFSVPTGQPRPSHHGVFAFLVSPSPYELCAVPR
How it was run: as §1

CYP3A4 = CYP3A4 (Homo sapiens, UniProt P08684); test: as above; assay type: in vitro ADME; conditions: pooled human liver microsomes, probe midazolam
CYP3A4, sequence (P08684 whole entry): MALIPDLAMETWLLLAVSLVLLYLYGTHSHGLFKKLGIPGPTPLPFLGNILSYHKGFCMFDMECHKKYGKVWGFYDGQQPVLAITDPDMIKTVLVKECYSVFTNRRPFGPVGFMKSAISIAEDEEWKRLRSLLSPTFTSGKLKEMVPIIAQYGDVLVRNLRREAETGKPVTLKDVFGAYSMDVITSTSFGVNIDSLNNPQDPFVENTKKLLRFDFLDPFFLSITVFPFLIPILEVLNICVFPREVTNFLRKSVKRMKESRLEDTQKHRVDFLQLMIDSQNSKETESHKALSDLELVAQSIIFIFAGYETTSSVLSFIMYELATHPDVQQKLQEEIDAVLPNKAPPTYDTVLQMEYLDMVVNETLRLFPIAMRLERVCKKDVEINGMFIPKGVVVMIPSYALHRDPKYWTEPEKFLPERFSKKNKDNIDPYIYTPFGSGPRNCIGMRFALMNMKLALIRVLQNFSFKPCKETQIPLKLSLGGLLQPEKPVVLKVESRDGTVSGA
How it was run: as §1

CYP2C9 [3] = target: T2, CYP2C9; assay type: in vitro ADME
How it was run: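 Pooled human liver microsomes preincubated with test compound for 30 min, with and without an NADPH-generating system, then incubated with diclofenac as the CYP2C9 marker substrate. IC50 derived.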

[4] = in vivo metabolism after single oral dose, plasma; set-up: species or system rat; conditions: S7958 30 mg/kg bw oral
[5] = tested on: S. typhimurium strains TA98, TA100, TA1535, TA1537 and E. coli strain WP2 uvrA; test: bacterial reverse mutation test; assay type: cell-based, Salmonella typhimurium, Escherichia coli; conditions: 50–5000 μg/plate, plate incorporation and pre-incubation, ±S9
[6] = 28-day subacute toxicity study, diet; assay type: in vivo, rat; conditions: 28 days
How it was run: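 Diet admix given for 28 consecutive days to Crl:CD(SD) rats, 10/sex/group, at 10, 30 or 100 mg/kg bw/day. H&E-stained paraffin sections of tissues examined microscopically for all control and high-dose (100 mg/kg bw/day) animals.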

[7] = proof of exposure in 28-day study, plasma concentrations; assay type: in vivo, rat; conditions: for concentration at 29 day: Crl:CD(SD) (Sprague-Dawley), rat, plasma (peripheral blood), oral; for Hepatic Portal Vein Blood Mean Conc. / Hepatic Portal Vein Blood Mean Conc. Ratio: necropsy
How it was run: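 In the 28-day dietary study (10, 30, 100 mg/kg bw/day), plasma test compound measured in peripheral blood taken at 06:00 h GMT on Day 29. Hepatic portal vein blood was sampled from the same animals at necropsy.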

[8] = JECFA SPET dietary exposure estimate; set-up: species or system human; conditions: 28- and 90-day toxicology studies
[9] = target: human bitter receptor hTAS2R8; conditions: antagonist; cited from earlier work

hERG, sequence (Q12809 whole entry): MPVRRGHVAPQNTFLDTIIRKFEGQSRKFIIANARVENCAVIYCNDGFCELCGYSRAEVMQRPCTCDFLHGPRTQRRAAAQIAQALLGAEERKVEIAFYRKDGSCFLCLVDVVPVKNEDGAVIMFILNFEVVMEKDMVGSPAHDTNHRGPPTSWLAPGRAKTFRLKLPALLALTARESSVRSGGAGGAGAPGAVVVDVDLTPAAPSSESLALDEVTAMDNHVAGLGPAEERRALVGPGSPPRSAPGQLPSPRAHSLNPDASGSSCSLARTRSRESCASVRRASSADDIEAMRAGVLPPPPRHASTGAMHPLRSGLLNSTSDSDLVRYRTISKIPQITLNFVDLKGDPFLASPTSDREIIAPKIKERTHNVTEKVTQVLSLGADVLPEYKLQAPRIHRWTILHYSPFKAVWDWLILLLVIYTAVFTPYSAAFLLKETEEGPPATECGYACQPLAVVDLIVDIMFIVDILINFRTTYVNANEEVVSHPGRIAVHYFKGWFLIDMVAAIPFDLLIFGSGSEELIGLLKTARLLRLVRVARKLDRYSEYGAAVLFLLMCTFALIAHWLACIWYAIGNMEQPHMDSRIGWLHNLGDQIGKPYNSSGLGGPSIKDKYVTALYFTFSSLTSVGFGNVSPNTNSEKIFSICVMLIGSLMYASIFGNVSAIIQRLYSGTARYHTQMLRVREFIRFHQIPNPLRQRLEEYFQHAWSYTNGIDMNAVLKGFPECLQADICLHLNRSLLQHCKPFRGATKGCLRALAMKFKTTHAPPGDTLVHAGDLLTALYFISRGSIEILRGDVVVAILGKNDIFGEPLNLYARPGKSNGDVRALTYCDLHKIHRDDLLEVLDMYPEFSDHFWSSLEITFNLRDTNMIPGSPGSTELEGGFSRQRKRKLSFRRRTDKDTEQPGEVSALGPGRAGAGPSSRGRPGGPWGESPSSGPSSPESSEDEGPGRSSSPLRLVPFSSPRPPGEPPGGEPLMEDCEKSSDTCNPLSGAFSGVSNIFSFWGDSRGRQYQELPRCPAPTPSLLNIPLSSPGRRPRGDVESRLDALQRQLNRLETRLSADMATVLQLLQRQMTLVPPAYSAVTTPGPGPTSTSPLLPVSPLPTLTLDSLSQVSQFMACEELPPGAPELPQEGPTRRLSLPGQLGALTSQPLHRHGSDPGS

Cc1noc(C)c1Cn1cc(N2C(=O)N(Cc3cccc(O)c3)C(C)(C)C2=O)cn1 [S7958, 3-(1-((3,5-dimethylisoxazol-4-yl)methyl)-1H-pyrazol-4-yl)-1-(3-hydroxybenzyl)-5,5-dimethylimidazolidine-2,4-dione]
significant responses (≥50% inhibition or stimulation) [1]: No significant responses
inhibition at 10 µM (hERG): < 10%
inhibition at 10 µM (CYP1A2): 16%
inhibition at 10 µM (CYP2C9 [2]): 62%
inhibition at 10 µM (CYP2C19): 17%
inhibition at 10 µM (CYP2D6): 17%
inhibition at 10 µM (CYP3A4): 12%
IC50 (CYP2C9 [3]): 8.8 µM
time- or metabolism-dependent inhibition (CYP2C9 [3]; 30 min preincubation ±NADPH): no evidence of either time- or metabolism-dependent inhibition
maximum concentration in plasma [4]: 5.2 ± 7.1 ng/mL
Reverse mutation (in vitro), Result [5]: Negative
NOAEL ([6]; 10, 30, 100 mg/kg bw/day food ad-mix, both sexes): 100 mg/kg bw/day
Findings ([6]; up to 100 mg/kg bw/day): No test-article related findings
Peripheral Blood Mean Conc. Ratio ([7]; Day 29, 10 mg/kg bw/day, F): 1
Peripheral Blood Mean Conc. Ratio ([7]; Day 29, 10 mg/kg bw/day, M): 1
Peripheral Blood Mean Conc. Ratio ([7]; Day 29, 30 mg/kg bw/day, F): 3.6
Peripheral Blood Mean Conc. Ratio ([7]; Day 29, 30 mg/kg bw/day, M): 4.1
Peripheral Blood Mean Conc. Ratio ([7]; Day 29, 100 mg/kg bw/day, F): 7.4
Peripheral Blood Mean Conc. Ratio ([7]; Day 29, 100 mg/kg bw/day, M): 41.5
concentration at 29 day ([7]; female, 10 mg/kg bw/day): 18.4 ng/mL
concentration at 29 day ([7]; female, 30 mg/kg bw/day): 66.7 ng/mL
concentration at 29 day ([7]; female, 100 mg/kg bw/day): 136 ng/mL
concentration at 29 day ([7]; male, 10 mg/kg bw/day): 0.441 ng/mL
concentration at 29 day ([7]; male, 30 mg/kg bw/day): 1.79 ng/mL
concentration at 29 day ([7]; male, 100 mg/kg bw/day): 18.3 ng/mL
Hepatic Portal Vein Blood Mean Conc. ([7]; 10 mg/kg bw/day, F): 19.4 ng/mL
Hepatic Portal Vein Blood Mean Conc. Ratio ([7]; 10 mg/kg bw/day, F): 1
Hepatic Portal Vein Blood Mean Conc. ([7]; 10 mg/kg bw/day, M): 24.4 ng/mL
Hepatic Portal Vein Blood Mean Conc. Ratio ([7]; 10 mg/kg bw/day, M): 1
Hepatic Portal Vein Blood Mean Conc. ([7]; 30 mg/kg bw/day, F): 85.0 ng/mL
Hepatic Portal Vein Blood Mean Conc. Ratio ([7]; 30 mg/kg bw/day, F): 4.4
Hepatic Portal Vein Blood Mean Conc. ([7]; 30 mg/kg bw/day, M): 68.2 ng/mL
Hepatic Portal Vein Blood Mean Conc. Ratio ([7]; 30 mg/kg bw/day, M): 2.8
Hepatic Portal Vein Blood Mean Conc. ([7]; 100 mg/kg bw/day, F): 334 ng/mL
Hepatic Portal Vein Blood Mean Conc. Ratio ([7]; 100 mg/kg bw/day, F): 17.2
Hepatic Portal Vein Blood Mean Conc. ([7]; 100 mg/kg bw/day, M): 345 ng/mL
Hepatic Portal Vein Blood Mean Conc. Ratio ([7]; 100 mg/kg bw/day, M): 14.1
NOAEL of 100 mg/kg bw/day as multiple of estimated dietary exposure [8]: 1500 times
IC50 [9]: 0.073 µM
